An excerpt weighted towards active compounds, which were near 2.9% of everything screened.
SIAE primary: blocks human sialic acid acetylesterase. Q9HAT2. SIAE FP-Rh probe binding, fluorescence polarization. inhibition, % at 9.66 µM. 0.69% of 370,000 active. AID 1053197;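 active = inhibition above a cutoff: mean of compounds within the control limits plus 3 SD of those, cut at about 17% in these data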;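 note: 0% = plate median of compound wells and 100% = probe without SIAE protein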
PRMT1 inh: blocks human protein arginine methyltransferase 1. Q99873. recombinant PRMT1, activity-based probe fluorescence polarization. inhibition, % at 2.79 µM. 1.3% of 370,000 active;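 active = inhibition above about 21% made by adding two undisclosed values, limit read from the data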
Target sequence (Q99873 whole entry, looked up): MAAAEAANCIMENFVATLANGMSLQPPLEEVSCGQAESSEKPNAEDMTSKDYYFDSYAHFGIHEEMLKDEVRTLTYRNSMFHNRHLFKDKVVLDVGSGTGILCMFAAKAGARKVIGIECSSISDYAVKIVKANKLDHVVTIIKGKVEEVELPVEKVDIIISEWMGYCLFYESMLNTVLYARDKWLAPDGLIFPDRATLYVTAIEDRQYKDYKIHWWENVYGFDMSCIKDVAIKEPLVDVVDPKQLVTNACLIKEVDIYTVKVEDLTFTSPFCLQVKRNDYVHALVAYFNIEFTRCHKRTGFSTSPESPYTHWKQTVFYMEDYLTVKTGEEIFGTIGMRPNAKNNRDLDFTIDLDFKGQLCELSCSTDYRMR
ABHD4 inh: inhibits mouse alpha/beta hydrolase domain 4; inhibition, % at 8.92 µM; 0.54% of 370,000 active; AID 720543; Q8VD66; purified mABHD4, FP-Rh probe fluorescence polarization;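 active = inhibition exceeding the mean over every tested compound plus 3 SD, cut at about 30% in these data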;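 note: 0% = plate median of compound wells and 100% = S159A mutant with DMSO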
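Test system: mABHD4 protein; Read-out basis: % inhibition; Incubation: 45 min + 60 min at 25 °C; Repeats: single replicate; Technique: fluorescence polarization with parallel and perpendicular emission, 525/598 nm; Compound: 8.92 µM, single dose; Benchmarks: full inhibition S159A mutant plus DMSO, zero as sample-well median.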
ATG4B inh: blocks human ATG4B protease cleavage of LC3 substrate. Q9Y4P1. inhibition, % at 8.33 µM. 0.51% of 340,000 active. ATG4B cleavage of LC3-PLA2, NBD-HPC fluorescence, 1 h. AID 504462; in the data active = inhibition above about 40%
HTRA1 inh: inhibitors of human serine peptidase HTRA1. Q92743. recombinant HTRA1, FP-rhodamine activity-based probe, fluorescence polarization. inhibition, % at 5.96 µM. 0.5% of 340,000 active; in the data active = inhibition above about 36%;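 note: 0% = enzyme with DMSO and 100% = wells lacking enzyme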
TCR-CD3 inh: human TCR-CD3 binding inhibition; 0.37% of 360,000 active; inhibition, % at 9.4 µM; TAMRA-labeled TCR probe fluorescence, biochemical; in the data active = inhibition above about 19%;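 note: recombinant mutant TCR 2C K166C tagged with TAMRA read by polarization; 0% = receptor in buffer alone and 100% = receptor with positive control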
SIAE confirm: confirmation of human SIAE inhibitors; 13% of 2,300 active; AID 1117263; SIAE FP-Rh activity-based probe, fluorescence polarization; shares compounds with SIAE primary; inhibition, % at 9.66 µM;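 active = mean inhibition of the replicates above the hit cutoff set in the primary screen, cut at about 17% in these data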;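 note: 0% = SIAE with DMSO and probe and 100% = probe without SIAE; inhibitors lower polarization as more probe stays unbound to SIAE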
Numbers without * were called inactive; . = no result given.

SMILES | SIAE primary | PRMT1 inh | ABHD4 inh | ATG4B inh | HTRA1 inh | TCR-CD3 inh | SIAE confirm
Cc1cc(N/N=C/c2ccc(O)c(C)c2O)nc(-c2ccccc2O)n1 | 35.7* | 1.1 | -21.7 | 28.8 | 19.4 | 2.9 | 2.5
Cc1ccn2c(=O)nc(SCC(=O)N3CCN(c4ccccc4)CC3)nc2c1 | 18.5* | 1.1 | 2.0 | -8.5 | 2.3 | 7.2 | 5.7
N#Cc1cccc(NC(=O)CSc2ccc3c4c(cccc24)C(=O)c2ccccc2-3)c1 | 56.5* | 3.6 | 8.1 | -6.0 | 1.7 | 4.3 | 48.5*
CCCn1c(=O)[nH]c(=O)c2c1nc(-c1ccc(OC)c(Br)c1)n2CCOC | 20.9* | -3.9 | -7.6 | -10.2 | -2.9 | -1.2 | -16.8
COC(=O)[C@]12C[C@H](CC(=O)NCC3CCCCC3)C(=O)N(Cc3cccc4ccccc34)C1=C[C@H](COCc1ccccc1)O[C@@H]2C | 1.0 | -2.0 | -3.3 | . | . | . | .
CCOC(=O)c1sc(=S)[nH]c1C | 18.2* | 6.2 | 1.7 | -5.5 | 2.1 | -4.5 | 7.0
O=C(CCC(=O)OCC(F)(F)C(F)F)Nc1ccc(Cl)cc1 | 17.5* | -1.2 | -3.0 | 2.5 | 1.8 | 2.5 | 2.7
Nc1c(N2CCOCC2)cc(Cl)c2nonc12 | 3.4 | 0.0 | 0.8 | -8.6 | 1.0 | 8.7 | .
CC1=C2NC(N)=[N+](CC3CC3)C(Cc3ccccc3)[C@@H]2n2c(=O)n(-c3ccccc3)c(=O)n2C1 (some centres not stated) | 3.0 | -0.7 | 2.9 | . | . | . | .
COc1ccc2c(c1C(=O)/C=C/c1ccccc1)OC(C)(C)C=C2 | -3.0 | 7.4 | -7.8 | . | . | . | .
O=S1(=O)c2ccc(N3CCN(Cc4ccccc4F)CC3)cc2Oc2ccccc2CN1Cc1cn(Cc2ccccc2C(F)(F)F)nn1 | -1.3 | 3.6 | 3.4 | . | . | . | .
Cc1c(CCC(=O)NCCCn2ccnc2)c(=O)oc2cc3occ(C(C)(C)C)c3cc12 | 18.2* | -2.1 | 11.9 | -13.4 | 1.1 | -4.8 | 0.7
CC(C)=CCC(C)(C)CNC(=O)NC1CCCCC1 | 20.1* | 0.9 | -1.8 | 3.7 | -6.4 | 2.2 | -3.9
CN1CCN(c2ccc3c(c2)Oc2ccccc2CN(Cc2cn(Cc4ccccc4C(F)(F)F)nn2)S3(=O)=O)CC1 | -0.1 | -1.9 | 4.5 | . | . | . | .
COc1ccc(Cc2c(-c3ccccc3)nc3ccc(Cl)cn23)c(C)c1 | -2.6 | -2.2 | 2.4 | . | . | -0.8 | .
O=C(O)/C=C/c1cn(Cc2ccccc2)nc1-c1ccccc1 | 18.7* | -1.6 | -3.1 | -2.0 | 2.5 | 1.8 | 2.3
CCCn1c(Nc2ccccc2C)nc2ccccc21 | 37.5* | 1.0 | 4.0 | -3.2 | -3.8 | -6.1 | -2.7
CC(=O)c1ccc2c(c1)C1C=CCC1C(c1ccc(S(=O)(=O)N3CCOCC3)cc1)N2 (configuration not stated) | 17.8* | 6.3 | 13.2 | -4.7 | 4.7 | -1.4 | 2.3
CCOC(=O)N1CCN(C(=O)COc2cccc3c2CCN(CC)C3=O)CC1 | 19.8* | 4.4 | 1.6 | -3.1 | -3.2 | -3.5 | -1.4
CC(C)N1CCCCC(NC(=O)c2cccs2)C1=O (configuration not stated) | -4.1 | 5.0 | -5.9 | . | . | . | .
O=C(COCc1ccccc1)N1CCC(Oc2cccnc2)CC1 | 0.9 | 2.1 | 0.0 | . | . | . | .
Cc1ccc(Nc2nc(/N=C/NO)n[nH]2)cc1C | 26.0* | -3.9 | 3.4 | -4.8 | 2.7 | 5.9 | 1.8
COc1cc(S(=O)(=O)NCCCN2CCOCC2)ccc1-n1cnnn1 | 17.3* | -1.8 | 5.1 | -3.0 | 0.8 | 6.3 | 5.2
CC(=O)OCC1=C(C(=O)O)N2C(=O)C(NC(=O)C(C)Cn3cc(Cl)cn3)C2SC1 (configuration not stated) | 2.8 | 19.0 | -0.5 | -4.0 | -2.5 | 7.6 | .

Screens as filed in PubChem.
